GPR7 antag – human neuropeptides B/W receptor 1 antagonism; P48145; GPR7-expressing cells, fluorescence antagonist assay; inhibition, % at 4.4 µM; 290,000 tested, 1.1% active; in the data active = inhibition above about 16%, passing the limit was not always enough;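 also: cells stimulated with the agonist NPW; 0% = agonist with vehicle and 100% = vehicle without agonist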
Target sequence (P48145 whole entry, looked up): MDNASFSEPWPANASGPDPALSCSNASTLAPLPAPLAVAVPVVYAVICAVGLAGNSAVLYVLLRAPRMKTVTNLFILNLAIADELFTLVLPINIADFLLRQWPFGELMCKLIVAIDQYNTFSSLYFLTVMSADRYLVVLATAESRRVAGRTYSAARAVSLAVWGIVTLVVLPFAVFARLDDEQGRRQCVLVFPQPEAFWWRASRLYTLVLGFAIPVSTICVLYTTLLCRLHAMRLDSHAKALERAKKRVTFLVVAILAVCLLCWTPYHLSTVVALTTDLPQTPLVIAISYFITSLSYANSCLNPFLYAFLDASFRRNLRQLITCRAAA
DAGLB inh – diacylglycerol lipase beta (human) inhibition; HEK293T DAGLB membrane lysate, EnzChek fluorogenic substrate; inhibition, % at 5.17 µM; 340,000 tested, 0.059% active; AID 504411; in the data active = inhibition above about 34%;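 also: 0% = enzyme with vehicle and 100% = wells lacking enzyme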
GRK2 aptamer HTS – inhibitors of human GRK2 displacing RNA aptamer | bead flow cytometry, FAM-aptamer displacement from GRK2 | 330,000 tested, 0.59% active | inhibition of aptamer binding, % at 10 µM | AID 488847;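 active = inhibition of aptamer binding above 40%, roughly 3 SD of noise, on plates passing a quality check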;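 also: median bead fluorescence of bound FAM aptamer so fluorescent compounds give negative values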
FID counter – fluorescent intercalator displacement, NS3 helicase counter-screen | DNA fluorescent intercalator displacement, fluorescence | inhibition, % at 7.9 µM | 290,000 tested, 0.17% active | AID 1845; in the data active = inhibition above about 37%;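 also: 0% = vehicle and 100% = reference compound; higher means more ethidium bromide displaced from hairpin DNA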
HCV NS3 hel inh – HCV NS3 helicase inhibition; 290,000 tested, 0.56% active; inhibition, % at 10.9 µM; NS3 helicase DNA unwinding, Cy5 molecular beacon fluorescence; AID 1800;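 active = inhibition above the mean of all tested compounds plus 3 SD, set per campaign, cut at about 35% in these data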;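 also: 0% = DMSO wells and 100% = thioflavine S control wells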
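Test system: hepatitis C virus NS3 helicase domain fragment enzyme. Also added: annealed dual-labelled DNA beacon duplex, ATP-started. Timing: 60 min unwinding reaction at 25 °C after ATP addition. Technique: Cy5 fluorescence. Measure: % inhibition of unwinding.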
HCV core dimer – HCV core protein dimerization inhibition. AID 1899. 300,000 tested, 0.33% active. TR-FRET GST/Flag-core106 dimerization, 1536-well. inhibition, % at 5 µM;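 active = inhibition above the mean of all tested compounds plus 3 SD, set per screening campaign, cut at about 45% in these data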
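Assay system: Tagged HCV core106 pair (GST and Flag) | Buffer or medium: KF-containing HEPES buffer, pH 7.45, DTT, CHAPS, BSA | Also added: Eu donor and XL665 acceptor anti-tag antibodies | Dosing: One concentration, 5 µM, in 0.5% DMSO | Timing: 4 h at 22.5 °C | Technique: TR-FRET 671 and 617 nm emission | Repeats: Singlicate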
Active calls of the source: *; . = no result given. Hits are enriched below; roughly 2.2% of the tested compounds scored in any of these assays.

SMILES | GPR7 antag | DAGLB inh | GRK2 aptamer HTS | FID counter | HCV NS3 hel inh | HCV core dimer
CCCCN1C(=N)N([C@@H](CCC)CN2CCC[C@H]2CN2C(N)=NC[C@H]2C(C)C)C[C@H]1[C@H](C)CC | . | -4 | 100* | . | . | .
COc1ccc(C(=O)NCCc2ccc(F)cc2)cc1OC | -7 | -1 | 0 | -4 | -5 | -2
CC(Sc1ccc(Cl)cc1)C(=O)N(C)CC(=O)Nc1ccc(N2CCOCC2)cc1 (stereo unspecified) | . | -1 | 1 | . | . | -1
CCN(CC)CCCN(C(=O)c1ccc(OC)cc1)c1nc(-c2ccc(OC)cc2)cs1 | 2 | 1 | 0 | 44* | -82 | -7
COc1ccccc1CNC(=O)COC(=O)/C=C/c1cccs1 | 19* | -2 | 0 | -10 | 3 | 3
O=C(CC1S/C(=N/N=C/c2c[nH]c3ccc(OCc4ccccc4)cc23)NC1=O)Nc1ccccc1 (stereo unspecified) | -16 | 6 | 0 | 5 | 8 | 39
NS(=O)(=O)c1ccc(CCNC(=O)CCCCCn2c(=S)[nH]c3ccc(Br)cc3c2=O)cc1 | 17* | 3 | 0 | -24 | 7 | 7
O=C(Cn1cc[n+](Cc2ccccc2)c1)c1ccc([N+](=O)[O-])cc1 | -3 | 2 | 0 | 44* | -71 | -1
Cc1ccc2nc3n(c(=O)c2c1)-c1cc(Cl)ccc1C(=O)NC3Cc1ccc(O)cc1 (stereo unspecified) | . | . | 3 | . | . | .
O=[N+]([O-])c1ccc(N=Nc2c(Cl)cc(O)cc2Cl)cc1 | 62* | 32 | 0 | 19 | 9 | -5
CCc1ccccc1NC(=O)CN(C)S(=O)(=O)c1ccc(-c2ccc(=O)[nH]n2)s1 | -10 | 2 | 1 | -33 | 8 | 12
CN(C)S(=O)(=O)N1CCCC(C(=O)c2ccc(-c3ccccc3)c(F)c2)C1 (stereo unspecified) | -11 | -5 | 7 | -9 | -2 | 4
CC[N+](CC)(CC)CCCCOc1ccc2c(c1)C(=O)c1cc(OCCCC[N+](CC)(CC)CC)ccc1-2 | -14 | -4 | 0 | 90* | -16 | -9
COC(=O)c1cc(NC(=O)Cc2cccs2)cc(C(=O)OC)c1 | -12 | -1 | 3 | -6 | 14 | 49*
CC1CCN(C(=O)COC(=O)/C=C/c2ccco2)CC1 | . | -5 | 51* | . | . | .
O=C(N/N=C/c1ccc2ccccc2c1)c1ccc(COc2ccc3c(c2)CCC3)o1 | -17 | -3 | 0 | -4 | 0 | 50*
Cc1ccc(-n2ncc3c2CC(C)(C)CC3NC(=O)CCN2CCCO2)cc1 (stereo unspecified) | -11 | 0 | 0 | -45 | -5 | -3
ON=Cc1cccn1-c1ccccc1 | 6 | 2 | 1 | -2 | 6 | -5
CCc1nnc(NC(=O)CSc2nnc(Cc3cc(=O)[nH]c(=O)[nH]3)n2-c2cccc(OC)c2)s1 | 17* | 1 | 0 | -22 | 18 | -10
O=C1NC(=O)c2cc(Oc3ccc([N+](=O)[O-])cc3)ccc21 | -3 | 0 | 2 | 2 | 4 | -1
O=C(Oc1ccc(-c2cn3c(n2)SCC3)cc1)c1ccccc1 | 18* | 1 | 0 | -17 | -4 | 8
CCOC(=O)C1=C(C)N=c2s/c(=C\c3ccc(C(=O)O)cc3)c(=O)n2C1c1ccc(OC)cc1OC (stereo unspecified) | -13 | -1 | 1 | -23 | -28 | 12
CCN(CC)C(=O)COc1ccc(-c2nnc(Nc3ccc(OC)c(C(=O)NC)c3)c3ccccc23)cc1 | 19* | 0 | 0 | -36 | 22 | 1
CC(C)Cc1nc2oc3c(N4CCN(CCO)CC4)ncnc3c2c2c1CCCC2 | -3 | 0 | 45* | -3 | -17 | -9
O=C(CNC(=O)N1CC(=O)Nc2ccccc21)Nc1cccc(F)c1 | -5 | 1 | 2 | -10 | 3 | 6
SMILES | GPR7 antag | DAGLB inh | GRK2 aptamer HTS | FID counter | HCV NS3 hel inh | HCV core dimer
COc1ccc(C2=CSC3=NCCN23)cc1Br | . | . | 0 | . | . | 3
O=C(CC1S/C(=N/N=C/c2c[nH]c3ccccc23)NC1=O)Nc1ccccc1 (stereo unspecified) | 18* | 0 | 1 | 14 | 13 | 3
CC(=O)c1ccc(-n2c(-c3cc(-c4ccco4)[nH]n3)n[nH]c2=S)cc1 | -5 | 1 | 6 | -24 | 6 | 18
O=C(COc1ccc([N+](=O)[O-])cc1)N(Cc1ccccc1)Cc1ccccc1 | 31* | -3 | 0 | -11 | -7 | 11
CCN(CC)CCN(C(=O)c1cc2ccccc2cc1OC)c1nc2ccc(OC)cc2s1 | 3 | -7 | 0 | 44* | -90 | -6
COc1ccc(C(=O)N(CN2CCCC2=O)c2ccc(C)cc2)cc1 | -1 | -2 | 0 | -13 | -1 | 5
CCOC(=O)C1(CCOc2ccccc2)CCN(Cc2ccccc2O)CC1 | -4 | -3 | 1 | 22 | -53 | -19
COc1ccc(-c2cc(C(F)(F)F)c3c(n2)sc2c(O)cc(=O)[nH]c23)c(OC)c1 | 2 | -22 | 2 | -14 | 34 | 48*
COc1ccc(N2CCN(C(c3cccc(OC)c3OC)c3nnnn3C3CCCC3)CC2)cc1 (stereo unspecified) | 21* | -2 | 1 | -25 | -7 | 9
CC(CNC(=O)CCCn1c(=O)c2cccn2c2cccnc21)c1ccccc1 (stereo unspecified) | . | 1 | . | . | . | .
CC(C)Cn1c(N)c(C(=O)COC(=O)c2c(F)cccc2F)c(=O)n(C)c1=O | 3 | 1 | 0 | -13 | -9 | -8
COCCCNCCOCCOc1ccc(Cl)cc1C(C)(C)C | 35* | -2 | 0 | 35 | -44 | -9
O=C(Nc1cccc(C(F)(F)F)c1)c1csc(-c2ccncc2)n1 | 2 | -12 | 1 | -11 | -10 | -1
CCOc1ccc2c(c1)sc(N)[n+]2Cc1cc(C)cc2cccnc12 | 35* | 1 | 0 | 8 | -55 | -1
CN(C)CCCn1c(=O)n(CCc2ccccc2)c(=O)c2c3c(sc21)CCCCC3 | 12 | 0 | 0 | 11 | -98 | -2
Cc1cccc(NC(=O)CNC(=O)c2cccc(-n3cccc3)c2)c1C | . | -1 | 50* | . | . | 34
Cc1cc(C)c(S(=O)(=O)N2CCCCC2CCNC(=O)C(=O)NCc2cccnc2)c(C)c1 (stereo unspecified) | . | -2 | 0 | . | . | 0
CCOc1ccc(-n2cc(C(=O)Nc3cccc(Cl)c3)c3cc(OC)c(OC)cc3c2=O)cc1 | -5 | 0 | 2 | -5 | -2 | 48*
CCOC(=O)CN1C(=O)/C(=C/c2c(F)cccc2Cl)Oc2ccccc21 | -20 | -8 | 2 | -27 | -8 | -8
CCC(=O)N/N=C/c1ccc(-c2ccc([N+](=O)[O-])cc2)o1 | -4 | 0 | 4 | -2 | -2 | 2
O=C(Nc1ccc(Br)cc1Cl)c1cnccn1 | 3 | -2 | 14 | -6 | 7 | 68*
CCn1c2ccccc2c2cc(NC(=O)COC(=O)c3ccc(NC(=O)CC#N)cc3)ccc21 | . | 7 | 0 | . | . | 74*
C/C(=N\NC(=O)c1ccncc1)c1ccc(N2CCOCC2)cc1 | . | -1 | 0 | . | . | .
CCNC(=O)C1CCCN1C(=O)C(CCCN=C(N)N)NC(=O)C(CC(C)C)NC(=O)C(Cc1cn(Cc2ccccc2)cn1)NC(=O)C(Cc1ccc(O)cc1)NC(=O)C(CO)NC(=O)C(Cc1c[nH]c2ccccc12)NC(=O)C(Cc1cnc[nH]1)NC(=O)C1CCC(=O)N1 (stereo unspecified) | 5 | . | 0 | 44* | -92 | 5
COc1ccc(NC(=O)COC(=O)CN2C(=O)C3CCCCC3C2=O)cc1 (stereo unspecified) | . | 3 | . | . | . | .
